Reference: ChEMBL document CHEMBL2417428, “Cytotoxic psammaplysin analogues from a Suberea sp. marine sponge and the role of the spirooxepinisoxazoline in their activity” (2013)

Columns and labels:
Format in all cases: functional
ACHN = assay: Cytotoxicity against human ACHN cells after 48 hrs by sulforhodamine B assay
Procedure, shortened: (§1)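 Cells seeded in 96-well plates with test compounds or doxorubicin control and incubated 48 h. Fixed with 50% trichloroacetic acid, stained with 0.4% sulforhodamine B in 1% acetic acid, and washed with 1% acetic acid. Bound dye was extracted with 10 mM Tris base (pH 10.5) and absorbance read at 540 nm for growth inhibition.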

PC-3 = assay: Cytotoxicity against human PC3 cells after 48 hrs by sulforhodamine B assay; conditions: PC-3, 48 h; procedure, shortened: as §1
NCI-H23 = assay: Cytotoxicity against human NCI-H23 cells after 48 hrs by sulforhodamine B assay; conditions: NCI-H23, 48 h; procedure, shortened: as §1
HCT-15 = assay: Cytotoxicity against human HCT15 cells after 48 hrs by sulforhodamine B assay; conditions: HCT-15, 48 h; procedure, shortened: as §1
NUGC-3 = assay: Cytotoxicity against human NUGC3 cells after 48 hrs by sulforhodamine B assay; conditions: NUGC-3, 48 h; procedure, shortened: as §1
MDA-MB-231 = assay: Cytotoxicity against human MDA-MB-231 cells after 48 hrs by sulforhodamine B assay; conditions: MDA-MB-231, 48 h; procedure, shortened: as §1

Compound | GI50 (ACHN) [µM] | GI50 (PC-3) [µM] | GI50 (NCI-H23) [µM] | GI50 (HCT-15) [µM] | GI50 (NUGC-3) [µM] | GI50 (MDA-MB-231) [µM]
N#CC(=O)NCCCOc1c(Br)cc(C(O)CN)cc1Br (configuration not stated) | > 70 | > 70 | > 70 | > 70 | > 70 | > 70
COC1=C(Br)C[C@@]2(OC=C1Br)ON=C(C(=O)NCCCOc1c(Br)cc(CCNC=C3C(=O)C=CC3=O)cc1Br)[C@H]2O | 10.3 | 3.7 | 7 | 7.4 | 4 | 3.9
COC1=C(Br)C[C@@]2(OC=C1Br)ON=C(C(=O)NCCCOc1c(Br)cc(C(O)CNC(=O)CCCCCCCCCCCC(C)C)cc1Br)[C@H]2O (some centres not stated) | 27 | 25 | 27 | 24 | 26 | 21
COC1=C(Br)C[C@]2(OC=C1Br)ON=C(C(=O)NCCCOc1c(Br)cc(CCN/C=C3/C(=O)CC(Cl)C3=O)cc1Br)[C@@H]2O (mixture of isomers) | 3.3 | 2.3 | 6.4 | 3.3 | 3.5 | 1.2
COC1=C(Br)C[C@]2(OC=C1Br)ON=C(C(=O)NCCCOc1c(Br)cc(C(O)CN/C=C3/C(=O)CC(Cl)C3=O)cc1Br)[C@@H]2O (mixture of isomers) [19-HYDROXYPSAMMAPLYSINE X] | 2.5 | 2.1 | 3.5 | 3.5 | 4 | 0.8
COC1=C(Br)C[C@@]2(OC=C1Br)ON=C(C(=O)NCCCOc1c(Br)cc(C(O)CN)cc1Br)[C@H]2O (relative stereo) | 1.6 | 2.7 | 3.7 | 4 | 2.5 | 0.53
COC1=C(Br)C[C@@]2(OC=C1Br)ON=C(C(=O)NCCCOc1c(Br)cc(CCN)cc1Br)[C@H]2O (relative stereo) | 5.1 | 6.9 | 12.4 | 3.9 | 3.8 | 4.3
COC1=C(Br)C[C@@]2(OC=C1Br)ON=C(C(=O)NCCCOc1c(Br)cc(C(O)CNC=C3C(=O)C=CC3=O)cc1Br)[C@H]2O (some centres not stated) [19-HYDROXYPSAMMAPLYSINE E] | 2.3 | 1.4 | 3.6 | 3.8 | 2.3 | 0.51
N#CC(=O)NCCCOc1c(Br)cc(CCN)cc1Br [CERATINAMINE] | > 70 | > 70 | > 70 | > 70 | > 70 | > 70
COc1cccc2c1C(=O)c1c(O)c3c(c(O)c1C2=O)C[C@@](O)(C(=O)CO)C[C@@H]3O[C@H]1C[C@H](N)[C@H](O)[C@H](C)O1 [DOXORUBICIN] | 2 | 0.52 | 1.9 | 1.4 | 0.51 | 1.8
NCCCOc1c(Br)cc(C(O)CN)cc1Br (configuration not stated) [HYDROXYMOLOKA'IAMINE] | > 70 | > 70 | > 70 | > 70 | > 70 | > 70
NCCCOc1c(Br)cc(CCN)cc1Br [MOLOKA'IAMINE] | > 70 | > 70 | > 70 | > 70 | > 70 | > 70
